Results as given in PMC4806784 (Investigational new drugs, 2015).
Read-outs that look alike come from different tables or passages of the source.

Key:
[1] = system: AURKA, AURKB, BIRC5, PRC1, TACC3, DLGAP5 [DLG7], and NDC80 [KNTC2]; experiment: Gene expression PD biomarkers by quantitative RT-PCR on hair follicle RNA; format: in vivo, human; conditions: Panel 1 (MT), p < 0.05 unadjusted
[2] = system: human tumor cell lines and xenograft models; conditions: subset of human tumor cell lines and xenograft models; cited from earlier work
[3] = format: in vivo, human; conditions: for AUC(0-t) / Cmax / Tmax / half-life / concentration at 12 h: plasma; for concentration at 12 h: C12h
Method in brief: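 Test compound was given as oral capsules with […] water after a 2-h fast, BID Q12hr, 3–6 patients per dose level. Docetaxel 60 mg/m2 was a 1-h IV infusion 2 h beforehand. […] was sampled on Cycle 1 Day 1 (predose, 0.5–24 h after dose 1) and Day 2 (predose, 0.5–44 h after dose 4). Analysis was non-compartmental, with AUC by linear-up/log-down trapezoidal method and Cmax/Tmax by inspection.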

AK-A = conditions: adenosine triphosphate-competitive inhibitor; cited from earlier work
HeLaS3 cells = conditions: cited from earlier work
[4] = system: other kinases, including both Aurora B and Aurora C; conditions: cited from earlier work
[5] = system: phospho-Aurora B (pAurB) and phospho-histone H3 (pHH3); experiment: Immunohistochemistry of hair follicles and skin biopsies; format: in vivo, human; conditions: Panel 1 (MT), pre- and post-dose hair follicles and skin biopsies
Method in brief: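 Plucked scalp hair follicles (from at least 15 hair shafts) and skin punch biopsies were taken pre-dose and on Cycle 1 Day 2, 4 (±1) h after the third oral BID Q12hr dose. Only Panel 1 monotherapy patients were sampled. Phospho-Aurora B and phospho-histone H3 were assessed by immunohistochemistry as change from baseline.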

## O=C(O)[C@]1(Cc2cccc(Nc3nccs3)n2)CC[C@@H](Oc2cccc(Cl)c2F)CC1 [MK-5108]
[1]
  genes (of seven) with significant dose-related changes in the expected direction: 5 genes
[2]
  single-agent activity: modest single-agent activity
[3]; Panel 2 (CT with docetaxel), any tested dose level
  mean target trough concentration of 2 μM: not achieved
[3]; following the first dose
  dose proportionality of AUC0-12h and Cmax: less than dose proportionally
[3]; following the fourth dose, 100 to 1800 mg (Q12hr)
  dose proportionality of AUC0-12h and Cmax: roughly dose proportionally
[3]; human, in vivo
  dose proportionality of serum concentration at 12 hours post dose (trough): roughly dose proportionally
  shape of mean plasma concentration decline: biphasic decline
[3]; human, iv, 60 mg/m2, AUC0-12h, 100 mg/day, Panel 2 (CT, docetaxel 60 mg/m^2 IV), Dose 1
  AUC(0-t): 7.9 ± 2 µM·h
[3]; human, iv, 60 mg/m2, AUC0-12h, 100 mg/day, Panel 2 (CT, docetaxel 60 mg/m^2 IV), Dose 4
  AUC(0-t): 10.8 ± 3.3 µM·h
[3]; human, iv, 60 mg/m2, AUC0-12h, 150 mg/day, Panel 2 (CT, docetaxel 60 mg/m^2 IV), Dose 1
  AUC(0-t): 15 ± 9.2 µM·h
[3]; human, iv, 60 mg/m2, AUC0-12h, 150 mg/day, Panel 2 (CT, docetaxel 60 mg/m^2 IV), Dose 4
  AUC(0-t): 16.4 ± 8.9 µM·h
[3]; human, iv, 60 mg/m2, AUC0-12h, 225 mg/day, Panel 2 (CT, docetaxel 60 mg/m^2 IV), Dose 1
  AUC(0-t): 18.5 ± 6.2 µM·h
[3]; human, iv, 60 mg/m2, AUC0-12h, 225 mg/day, Panel 2 (CT, docetaxel 60 mg/m^2 IV), Dose 4
  AUC(0-t): 23.4 ± 8.8 µM·h
[3]; human, iv, 60 mg/m2, Cmax, 100 mg/day, Panel 2 (CT, docetaxel 60 mg/m^2 IV), Dose 1
  Cmax: 2.3 ± 1.2 µM
[3]; human, iv, 60 mg/m2, Cmax, 100 mg/day, Panel 2 (CT, docetaxel 60 mg/m^2 IV), Dose 4
  Cmax: 2.2 ± 1 µM
[3]; human, iv, 60 mg/m2, Cmax, 150 mg/day, Panel 2 (CT, docetaxel 60 mg/m^2 IV), Dose 1
  Cmax: 3.5 ± 2 µM
[3]; human, iv, 60 mg/m2, Cmax, 150 mg/day, Panel 2 (CT, docetaxel 60 mg/m^2 IV), Dose 4
  Cmax: 3.2 ± 1.7 µM
[3]; human, iv, 60 mg/m2, Cmax, 225 mg/day, Panel 2 (CT, docetaxel 60 mg/m^2 IV), Dose 1
  Cmax: 5 ± 0.8 µM
[3]; human, iv, 60 mg/m2, Cmax, 225 mg/day, Panel 2 (CT, docetaxel 60 mg/m^2 IV), Dose 4
  Cmax: 5.3 ± 1.7 µM
[3]; human, iv, 60 mg/m2, Tmax, 100 mg/day, Panel 2 (CT, docetaxel 60 mg/m^2 IV), Dose 1, median (range)
  Tmax: 2 h
[3]; human, iv, 60 mg/m2, Tmax, 100 mg/day, Panel 2 (CT, docetaxel 60 mg/m^2 IV), Dose 4, median (range)
  Tmax: 4 h
[3]; human, iv, 60 mg/m2, Tmax, 150 mg/day, Panel 2 (CT, docetaxel 60 mg/m^2 IV), Dose 1, median (range)
  Tmax: 3.5 h
[3]; human, iv, 60 mg/m2, Tmax, 150 mg/day, Panel 2 (CT, docetaxel 60 mg/m^2 IV), Dose 4, median (range)
  Tmax: 5 h
[3]; human, iv, 60 mg/m2, Tmax, 225 mg/day, Panel 2 (CT, docetaxel 60 mg/m^2 IV), Dose 1, median (range)
  Tmax: 2 h
[3]; human, iv, 60 mg/m2, Tmax, 225 mg/day, Panel 2 (CT, docetaxel 60 mg/m^2 IV), Dose 4, median (range)
  Tmax: 3 h
[3]; human, iv, 60 mg/m2, t1/2, 100 mg/day, Panel 2 (CT, docetaxel 60 mg/m^2 IV), Dose 4
  half-life: 13.5 ± 10.6 h
[3]; human, iv, 60 mg/m2, t1/2, 150 mg/day, Panel 2 (CT, docetaxel 60 mg/m^2 IV), Dose 4
  half-life: 10.1 ± 5 h
[3]; human, iv, 60 mg/m2, t1/2, 225 mg/day, Panel 2 (CT, docetaxel 60 mg/m^2 IV), Dose 4
  half-life: 9.2 ± 5.1 h
[3]; human, iv, 100 mg/day, Panel 2 (CT, docetaxel 60 mg/m^2 IV), Dose 1
  concentration at 12 h: 0.15 ± 0.12 µM
[3]; human, iv, 100 mg/day, Panel 2 (CT, docetaxel 60 mg/m^2 IV), Dose 4
  concentration at 12 h: 0.21 ± 0.1 µM
[3]; human, iv, 150 mg/day, Panel 2 (CT, docetaxel 60 mg/m^2 IV), Dose 1
  concentration at 12 h: 0.33 ± 0.22 µM
[3]; human, iv, 150 mg/day, Panel 2 (CT, docetaxel 60 mg/m^2 IV), Dose 4
  concentration at 12 h: 0.51 ± 0.37 µM
[3]; human, iv, 225 mg/day, Panel 2 (CT, docetaxel 60 mg/m^2 IV), Dose 1
  concentration at 12 h: 0.46 ± 0.26 µM
[3]; human, iv, 225 mg/day, Panel 2 (CT, docetaxel 60 mg/m^2 IV), Dose 4
  concentration at 12 h: 0.66 ± 0.62 µM
[3]; human, oral, 200 mg/day, AUC0-12h, Panel 1 (MT), Dose 1
  AUC(0-t): 17.5 ± 5.6 µM·h
[3]; human, oral, 200 mg/day, AUC0-12h, Panel 1 (MT), Dose 4
  AUC(0-t): 31.2 ± 16.3 µM·h
[3]; human, oral, 200 mg/day, Panel 1 (MT), Dose 1
  concentration at 12 h: 0.35 ± 0.05 µM
[3]; human, oral, 200 mg/day, Panel 1 (MT), Dose 4
  concentration at 12 h: 1.92 ± 1.91 µM
[3]; human, oral, 200 mg/day, Cmax, Panel 1 (MT), Dose 1
  Cmax: 3.9 ± 0.7 µM
[3]; human, oral, 200 mg/day, Cmax, Panel 1 (MT), Dose 4
  Cmax: 4.8 ± 1 µM
[3]; human, oral, 200 mg/day, Tmax, Panel 1 (MT), Dose 1, median (range)
  Tmax: 4 h
[3]; human, oral, 200 mg/day, Tmax, Panel 1 (MT), Dose 4, median (range)
  Tmax: 4 h
[3]; human, oral, 200 mg/day, t1/2, 200 mg/day, Panel 1 (MT), Dose 4
  half-life: 9.3 ± 1.2 h
[3]; human, oral, 400 mg/day, AUC0-12h, Panel 1 (MT), Dose 1
  AUC(0-t): 27 ± 12.2 µM·h
[3]; human, oral, 400 mg/day, AUC0-12h, Panel 1 (MT), Dose 4
  AUC(0-t): 75.7 ± 46.2 µM·h
[3]; human, oral, 400 mg/day, Panel 1 (MT), Dose 1
  concentration at 12 h: 0.25 ± 0.13 µM
[3]; human, oral, 400 mg/day, Panel 1 (MT), Dose 4
  concentration at 12 h: 2.02 ± 1.52 µM
[3]; human, oral, 400 mg/day, Cmax, Panel 1 (MT), Dose 1
  Cmax: 6.7 ± 2.4 µM
[3]; human, oral, 400 mg/day, Cmax, Panel 1 (MT), Dose 4
  Cmax: 11 ± 5.3 µM
[3]; human, oral, 400 mg/day, Tmax, Panel 1 (MT), Dose 1, median (range)
  Tmax: 2 h
[3]; human, oral, 400 mg/day, Tmax, Panel 1 (MT), Dose 4, median (range)
  Tmax: 6 h
[3]; human, oral, 400 mg/day, t1/2, 400 mg/day, Panel 1 (MT), Dose 4
  half-life: 8.7 ± 6.7 h
[3]; human, oral, 800 mg/day, AUC0-12h, Panel 1 (MT), Dose 1
  AUC(0-t): 69 ± 41.9 µM·h
[3]; human, oral, 800 mg/day, AUC0-12h, Panel 1 (MT), Dose 4
  AUC(0-t): 95.5 ± 44.9 µM·h
[3]; human, oral, 800 mg/day, Panel 1 (MT), Dose 1
  concentration at 12 h: 1.68 ± 1.91 µM
[3]; human, oral, 800 mg/day, Panel 1 (MT), Dose 4
  concentration at 12 h: 4.53 ± 2.68 µM
[3]; human, oral, 800 mg/day, Cmax, Panel 1 (MT), Dose 1
  Cmax: 19.5 ± 5.5 µM
[3]; human, oral, 800 mg/day, Cmax, Panel 1 (MT), Dose 4
  Cmax: 20 ± 11 µM
[3]; human, oral, 800 mg/day, Tmax, Panel 1 (MT), Dose 1, median (range)
  Tmax: 1 h
[3]; human, oral, 800 mg/day, Tmax, Panel 1 (MT), Dose 4, median (range)
  Tmax: 1 h
[3]; human, oral, 800 mg/day, t1/2, 800 mg/day, Panel 1 (MT), Dose 4
  half-life: 11.1 ± 1.1 h
[3]; human, oral, 1200 mg/day, AUC0-12h, Panel 1 (MT), Dose 1
  AUC(0-t): 96.6 ± 45.6 µM·h
[3]; human, oral, 1200 mg/day, AUC0-12h, Panel 1 (MT), Dose 4
  AUC(0-t): 116 ± 61.4 µM·h
[3]; human, oral, 1200 mg/day, Panel 1 (MT), Dose 1
  concentration at 12 h: 2.12 ± 2.09 µM
[3]; human, oral, 1200 mg/day, Panel 1 (MT), Dose 4
  concentration at 12 h: 3.31 ± 0.53 µM
[3]; human, oral, 1200 mg/day, Cmax, Panel 1 (MT), Dose 1
  Cmax: 22.3 ± 12.7 µM
[3]; human, oral, 1200 mg/day, Cmax, Panel 1 (MT), Dose 4
  Cmax: 25 ± 9.4 µM
[3]; human, oral, 1200 mg/day, Tmax, Panel 1 (MT), Dose 1, median (range)
  Tmax: 2 h
[3]; human, oral, 1200 mg/day, Tmax, Panel 1 (MT), Dose 4, median (range)
  Tmax: 3 h
[3]; human, oral, 1200 mg/day, t1/2, 1200 mg/day, Panel 1 (MT), Dose 4
  half-life: 8.3 ± 3.3 h
[3]; human, oral, 1500 mg/day, AUC0-12h, Panel 1 (MT), Dose 1
  AUC(0-t): 83.2 ± 50.8 µM·h
[3]; human, oral, 1500 mg/day, AUC0-12h, Panel 1 (MT), Dose 4
  AUC(0-t): 131 ± 53.2 µM·h
[3]; human, oral, 1500 mg/day, Panel 1 (MT), Dose 1
  concentration at 12 h: 1.04 ± 0.4 µM
[3]; human, oral, 1500 mg/day, Panel 1 (MT), Dose 4
  concentration at 12 h: 2.8 ± 1.26 µM
[3]; human, oral, 1500 mg/day, Cmax, Panel 1 (MT), Dose 1
  Cmax: 20.8 ± 10.6 µM
[3]; human, oral, 1500 mg/day, Cmax, Panel 1 (MT), Dose 4
  Cmax: 28.9 ± 13.6 µM
[3]; human, oral, 1500 mg/day, Tmax, Panel 1 (MT), Dose 1, median (range)
  Tmax: 2 h
[3]; human, oral, 1500 mg/day, Tmax, Panel 1 (MT), Dose 4, median (range)
  Tmax: 2 h
[3]; human, oral, 1500 mg/day, t1/2, 1500 mg/day, Panel 1 (MT), Dose 4
  half-life: 11.4 ± 2 h
[3]; human, oral, 1800 mg/day, AUC0-12h, Panel 1 (MT), Dose 1
  AUC(0-t): 101 ± 39.3 µM·h
[3]; human, oral, 1800 mg/day, AUC0-12h, Panel 1 (MT), Dose 4
  AUC(0-t): 234 ± 62.7 µM·h
[3]; human, oral, 1800 mg/day, Panel 1 (MT), Dose 1
  concentration at 12 h: 4.78 ± 4.64 µM
[3]; human, oral, 1800 mg/day, Panel 1 (MT), Dose 4
  concentration at 12 h: 6.85 ± 3.96 µM
[3]; human, oral, 1800 mg/day, Cmax, Panel 1 (MT), Dose 1
  Cmax: 24.8 ± 9.6 µM
[3]; human, oral, 1800 mg/day, Cmax, Panel 1 (MT), Dose 4
  Cmax: 50.2 ± 11.4 µM
[3]; human, oral, 1800 mg/day, Tmax, Panel 1 (MT), Dose 1, median (range)
  Tmax: 2 h
[3]; human, oral, 1800 mg/day, Tmax, Panel 1 (MT), Dose 4, median (range)
  Tmax: 3 h
[3]; human, oral, 1800 mg/day, t1/2, 1800 mg/day, Panel 1 (MT), Dose 4
  half-life: 6.6 ± 0.6 h
[3]; human, oral, Median Tmax, following the first dose, across dose levels
  Tmax: 1 to 4 h
[3]; human, oral, Median Tmax, following the fourth dose, across dose levels
  Tmax: 1 to 6 h
[3]; human, oral, mean t1/2, range across dose levels, across both panels
  half-life: 6.6 to 13.5 h
[3]; human, oral, t1/2 range (variable), following Dose 4
  half-life: 5 to 29 h
AK-A
  IC50: 0.064 nM
HeLaS3 cells
  apoptosis in combination with docetaxel: robustly potentiated apoptosis
[4]
  target specificity relative to other kinases: comparatively high target specificity
[5]
  change from baseline in pHH3 and pAurB (IHC): no clear dose-related increases
